Laboratory results taken from ChEMBL document CHEMBL1125510, “Analogs of the delta opioid receptor selective cyclic peptide [2-D-penicillamine,5-D-penicillamine]-enkephalin: 2',6'-dimethyltyrosine and Gly3-Phe4 amide bond isostere substitutions” (J Med Chem, 1992).

Legend:
[1] = test system: NG108-15; assay: Concentration that inhibited PGE-stimulated cAMP formation by 50%, in NG108-15 cells.; type: functional, cell-based; settings: Murinae
Procedure, shortened: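 NG108-15 neuroblastoma cells stimulated with PGE1. cAMP measured by radioimmunoassay. EC50 is the concentration that inhibits 50% of stimulated cAMP formation, given as mean ± SD of two determinations.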

[2] = species on record: Mus musculus; assay: Concentration of the Compound that inhibits electrically-induced contractions of the mouse vas deferens by 50%; type: functional, organism-based
Procedure, shortened: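 Electrically stimulated isolated mouse vas deferens at 37 °C. Buffer had no tyrosine, ascorbic acid or disodium edetate. IC50 is the concentration that halves contractions, given as mean ± SD of two or three experiments.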

[3] = species on record: Mus musculus; assay: Antinociceptive effect determined at 30 min post injection by writhing test; type: functional, organism-based
[4] = species on record: Mus musculus; assay: Antinociceptive effect determined at 30 min post injection by tail flick test; type: functional, organism-based
Procedure, shortened: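 Male CD-1 mice, 20–30 g, screened beforehand (TFL ≤ 4.0 s or HPL ≤ 15 s). Groups of 10 dosed sc with vehicle or 10, 30 or 100 mg/kg at 10 mL/kg. Radiant-heat beam focused on blackened tail, and withdrawal latency read by photosensor as the mean of two readings (12 s cutoff). ED50 ± SE in mg/kg taken at 30 min.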

[5] = test system: Mus musculus; assay: Antinociceptive effect determined at 30 min post injection by writhing test; Inactive at 30 mg/kg, the highest dose tested.; type: functional, organism-based; design: dose 30 mg/kg
[6] = biological target: Mu-type opioid receptor (Rattus norvegicus, UniProt P33535); assay: Compound was evaluated for its binding affinity by displacement of [3H]- DAMPGO from opioid receptor mu by using opioid radioligand binding assay
Sequence of Mu-type opioid receptor (P33535 whole entry): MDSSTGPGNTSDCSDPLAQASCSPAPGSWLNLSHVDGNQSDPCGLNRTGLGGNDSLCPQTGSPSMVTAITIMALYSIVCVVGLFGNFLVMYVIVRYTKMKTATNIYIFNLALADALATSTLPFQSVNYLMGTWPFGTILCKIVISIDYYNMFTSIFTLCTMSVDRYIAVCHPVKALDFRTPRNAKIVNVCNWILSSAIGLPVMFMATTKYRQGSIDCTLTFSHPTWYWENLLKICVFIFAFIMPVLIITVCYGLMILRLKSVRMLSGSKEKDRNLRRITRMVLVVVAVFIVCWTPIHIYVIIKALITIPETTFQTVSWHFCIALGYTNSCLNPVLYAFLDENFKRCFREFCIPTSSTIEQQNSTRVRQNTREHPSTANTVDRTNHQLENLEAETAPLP
Procedure, shortened: (§1)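 Male Sprague-Dawley rat forebrain membranes in 50 mM Tris, pH 7.4. Competition against [3H]DSLET (2 nM final, δ) or [3H]DAMPGO (4 nM final, μ). Nonspecific binding defined with 10 μM levorphan. Incubated 60–90 min at 25 °C, then filtered on GF/B and counted. Ki given as mean ± SEM from at least three experiments.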

[7] = biological target: Delta-type opioid receptor (Rattus norvegicus, UniProt P33533); assay: Compound was evaluated for its binding affinity by displacement [3H]- DSLET from Opioid receptor delta 1 by using opioid radioligand binding assay; procedure, shortened: as §1
Sequence of Delta-type opioid receptor (P33533 whole entry): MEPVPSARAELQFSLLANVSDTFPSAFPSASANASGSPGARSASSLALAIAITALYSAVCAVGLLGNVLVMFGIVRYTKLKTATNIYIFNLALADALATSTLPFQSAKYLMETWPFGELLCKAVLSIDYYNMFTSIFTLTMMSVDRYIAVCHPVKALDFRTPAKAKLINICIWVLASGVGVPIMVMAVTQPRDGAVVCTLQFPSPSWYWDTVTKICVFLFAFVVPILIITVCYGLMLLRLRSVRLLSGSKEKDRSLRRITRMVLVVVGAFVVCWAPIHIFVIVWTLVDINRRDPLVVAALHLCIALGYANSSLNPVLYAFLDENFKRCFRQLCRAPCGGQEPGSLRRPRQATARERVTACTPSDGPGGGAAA

[8] = biological target: Mu-type opioid receptor (Rattus norvegicus) (UniProt P33535); assay: Ratio on opioid receptor mu (ki(nM)) to the opioid receptor delta (Ki(nM))
Sequence of Mu-type opioid receptor (Rattus norvegicus) (P33535 whole entry): as the sequence (P33535 whole entry) above

Row | SMILES | Ki [6] [nM] | Ki [7] [nM] | Ratio [8] | also measured
1 | CC1(C)SSC(C)(C)[C@@H](NC(=O)[C@@H](N)Cc2ccc(O)cc2)C(=O)NCC(=O)N[C@@H](Cc2ccccc2)C(=O)N[C@H]1C(=O)O |  |  |  | EC50 [1]: 18 nM; EC50 ([2]; Mus musculus): 5.2 nM
2 | COC(=O)[C@@H]1NC(=O)[C@H](Cc2ccccc2)NC(=O)CNC(=O)[C@H](NC(=O)[C@@H](N)Cc2c(C)cc(O)cc2C)C(C)(C)SSC1(C)C.Cl |  |  |  | EC50 [3]: 2.1 mg/kg; EC50 [4]: 40 mg/kg; EC50 [1]: 1.1 nM; EC50 ([2]; Mus musculus): 0.65 nM
3 | COC(=O)[C@@H]1NC(=O)[C@H](Cc2ccccc2)NC(=O)CNC(=O)[C@H](NC(=O)[C@@H](N)Cc2ccc(O)cc2)C(C)(C)SSC1(C)C.Cl |  |  |  | EC50 [5]: Not Active; EC50 [1]: 21 nM; EC50 ([2]; Mus musculus): 10.5 nM
4 | COC(=O)[C@H]1NC(=O)C(Cc2ccccc2)OCCNC(=O)[C@@H](NC(=O)[C@@H](N)Cc2c(C)cc(O)cc2C)C(C)(C)SSC1(C)C (single isomer, unassigned; less polar) [listing 1 of 2 here] | 6.5 | 43 |  | EC50 [2]: 143 nM
5 | COC(=O)[C@H]1NC(=O)C(Cc2ccccc2)/C=C\CNC(=O)[C@@H](NC(=O)[C@@H](N)Cc2c(C)cc(O)cc2C)C(C)(C)SSC1(C)C (single isomer, unassigned; less polar) [listing 1 of 2 here] | 32 | 45 |  | EC50 [2]: > 1000 nM
6 | COC(=O)[C@H]1NC(=O)C(Cc2ccccc2)CCCNC(=O)[C@@H](NC(=O)[C@@H](N)Cc2c(C)cc(O)cc2C)C(C)(C)SSC1(C)C (single isomer, unassigned; less polar) [listing 1 of 2 here] | 176 | 79 |  | 
7 | COC(=O)[C@H]1NC(=O)C(Cc2ccccc2)/C=C\CNC(=O)[C@@H](NC(=O)[C@@H](N)Cc2c(C)cc(O)cc2C)C(C)(C)SSC1(C)C (single isomer, unassigned; less polar) [listing 2 of 2 here] |  |  | 0.7 | 
8 | COC(=O)[C@H]1NC(=O)C(Cc2ccccc2)CCCNC(=O)[C@@H](NC(=O)[C@@H](N)Cc2c(C)cc(O)cc2C)C(C)(C)SSC1(C)C (single isomer, unassigned; less polar) [listing 2 of 2 here] |  |  | 2.3 | 
9 | COC(=O)[C@H]1NC(=O)C(Cc2ccccc2)OCCNC(=O)[C@@H](NC(=O)[C@@H](N)Cc2c(C)cc(O)cc2C)C(C)(C)SSC1(C)C (single isomer, unassigned; less polar) [listing 2 of 2 here] |  |  | 0.15 | 
10 | COC(=O)[C@H]1NC(=O)C(Cc2ccccc2)OCCNC(=O)[C@@H](NC(=O)[C@@H](N)Cc2c(C)cc(O)cc2C)C(C)(C)SSC1(C)C (single isomer, unassigned; more polar) [listing 1 of 2 here] | 150 | 91 |  | EC50 [2]: > 1000 nM
11 | COC(=O)[C@H]1NC(=O)C(Cc2ccccc2)/C=C\CNC(=O)[C@@H](NC(=O)[C@@H](N)Cc2c(C)cc(O)cc2C)C(C)(C)SSC1(C)C (single isomer, unassigned; more polar) [listing 1 of 2 here] | 1.1 | 2.3 |  | EC50 [2]: 247 nM
12 | COC(=O)[C@H]1NC(=O)C(Cc2ccccc2)CCCNC(=O)[C@@H](NC(=O)[C@@H](N)Cc2c(C)cc(O)cc2C)C(C)(C)SSC1(C)C (single isomer, unassigned; more polar) [listing 1 of 2 here] | 11 | 21 |  | EC50 ([2]; Mus musculus): > 1000 nM
13 | COC(=O)[C@H]1NC(=O)C(Cc2ccccc2)/C=C\CNC(=O)[C@@H](NC(=O)[C@@H](N)Cc2c(C)cc(O)cc2C)C(C)(C)SSC1(C)C (single isomer, unassigned; more polar) [listing 2 of 2 here] |  |  | 0.5 | 
14 | COC(=O)[C@H]1NC(=O)C(Cc2ccccc2)CCCNC(=O)[C@@H](NC(=O)[C@@H](N)Cc2c(C)cc(O)cc2C)C(C)(C)SSC1(C)C (single isomer, unassigned; more polar) [listing 2 of 2 here] |  |  | 0.5 | 
15 | COC(=O)[C@H]1NC(=O)C(Cc2ccccc2)OCCNC(=O)[C@@H](NC(=O)[C@@H](N)Cc2c(C)cc(O)cc2C)C(C)(C)SSC1(C)C (single isomer, unassigned; more polar) [listing 2 of 2 here] |  |  | 1.7 | 
